OXTR ag = human OXTR agonists, primary screen, fluorescence, CHO-OTR cells, Fluo-8 calcium; AID 2435, 2010; activation, % at 3 µM; hit rate 0.32% among 320,000; Oxytocin receptor (Homo sapiens), P30559; Fluo-8 calcium fluorescence; normalized: DMSO 0%, oxytocin 100%;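 active means activation above the mean of all tested compounds plus 3 SD, cutoff set per screening run, cut at about 20% in these data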;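 further: peak over basal fluorescence ratio from a 100 s FLIPR kinetic read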
OXTR potentiate = human OXTR potentiators, primary screen, fluorescence, CHO-OTR cells, Fluo-8 calcium | Fluo-8 calcium fluorescence, potentiator mode; 0% = oxytocin EC15, 100% = EC100 | activation, % at 3 µM | hit rate 0.061% among 320,000 | AID 2445, 2010;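 active means activation above that plate's cutoff, the mean activation of tested compounds plus 3 SD, cut at about 6.6% in these data, passing the limit was not always enough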
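Assay system: CHO-OTR cells, human receptor / Also added: oxytocin at about EC15, sub-maximal agonist stimulus / Dosing: single dose, 3.0 µM nominal final compound concentration / Incubation: 6 min pre-incubation, 100 s read / Technique: Fluo-8 calcium dye fluorescence / Read-out: % activation vs EC15 and EC100 oxytocin / Benchmarks: EC15 oxytocin low, 75 nM oxytocin high / Replicates: singlicate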
OX1R antag-1 = antagonists of human orexin 1 receptor (OX1R); inhibition, % at 6.6 µM; Orexin/Hypocretin receptor type 1 (Homo sapiens), O43613; AID 485270, 2010; OX1R-expressing cells, FRET antagonist read-out; hit rate 1.8% among 330,000; in the data active means inhibition mostly above about 38%, no sharp cut-off; inactive means mostly below about 40%
Target sequence (O43613 whole entry, looked up): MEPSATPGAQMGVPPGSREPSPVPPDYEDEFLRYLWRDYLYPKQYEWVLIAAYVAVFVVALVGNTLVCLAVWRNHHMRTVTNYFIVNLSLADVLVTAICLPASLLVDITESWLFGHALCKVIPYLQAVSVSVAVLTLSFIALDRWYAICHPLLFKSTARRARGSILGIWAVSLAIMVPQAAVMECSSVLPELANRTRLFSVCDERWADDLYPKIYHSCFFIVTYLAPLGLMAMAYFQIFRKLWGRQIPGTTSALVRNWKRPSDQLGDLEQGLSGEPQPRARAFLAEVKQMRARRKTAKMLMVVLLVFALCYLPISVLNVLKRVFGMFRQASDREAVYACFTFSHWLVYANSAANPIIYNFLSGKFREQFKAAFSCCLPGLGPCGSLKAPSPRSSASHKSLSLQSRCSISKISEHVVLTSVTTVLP
OX1R antag-2 = OX1R (HCRTR1) antagonists, primary screen, fluorescence, CHO/OX1R cells, Fluo-8 calcium, orexin A; Fluo-8 calcium fluorescence; hit rate 0.43% among 330,000; inhibition, % at 5 µM;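 active means inhibition above its plate's threshold, mean inhibition of all tested compounds on the plate plus 3 SD, cut at about 37% in these data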
CHO parental Ca = ATP-evoked calcium signal inhibitors, parental CHO, primary screen, counter-screen for OX1R antagonist project, cell-based, fluorescence, Fluo-8 calcium dye; parental CHO-K1, ATP-induced calcium, Fluo-8 fluorescence; inhibition, % at 5.6 µM; hit rate 0.63% among 330,000;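 active means inhibition above that plate's mean sample inhibition plus 3 SD, cut at about 26% in these data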
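Material: Parental CHO cells | Reagent: ATP | Compound dosing: Single nominal dose of 5.6 µM per compound | Detection: Intracellular calcium via Fluo-8 no-wash fluorescent dye | Read-out: % inhibition of ATP-induced calcium mobilization | Benchmarks: Low control ATP plus DMSO, high control DMSO only | Replicates: Singlicate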
V1R ag counter = agonists of human V1a receptor, primary screen, counter-screen for OXTR agonist project, fluorescence, CHO-V1R cells | Vasopressin V1a receptor (Homo sapiens), P37288 | Fluo-8 calcium fluorescence, agonist mode; 0% DMSO, 100% 3 nM vasopressin | activation, % at 3 µM | hit rate 0.25% among 320,000;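 active means activation above the mean activation of all tested compounds plus 3 SD, per screening run, cut at about 20% in these data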;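 further: signal is peak over basal fluorescence ratio across a 100 second FLIPR read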
Large screens that a line does not name were inactive. Most compounds without a hit are left out; they make up all but 2.7% or so of the library.

COc1ccc(NC(=O)CSc2nc(C)cs2)c([N+](=O)[O-])c1	none
OCCN=c1cc(-c2ccccc2)oc2ccc(Cl)cc12	OX1R antag-1 47.0
O=C(O)c1ccc(-n2c(/C=C/c3ccccc3)nc3ccccc3c2=O)cc1	OX1R antag-1 37
COc1ccc2c3c(cccc13)OC2=O	none
O=C(CSc1nc2ncc(Cl)cc2[nH]1)Nc1cccc(F)c1	OX1R antag-1 47
COc1ccc(/C=C(/NC(=O)c2ccccc2)C(=O)N2CCCCC2)cc1OC	none
NS(=O)(=O)c1ccc(NNC(=O)c2ccc(Br)o2)c([N+](=O)[O-])c1	OX1R antag-1 58.1
CCCCCC1C(=O)C[C@@H]2CCN3C(=O)CCC[C@H]1[C@H]23 (stereo partly specified)	none (no result: OXTR ag, OXTR potentiate, V1R ag counter)
CN(C)CCCN(C(=O)c1cc2cc([N+](=O)[O-])ccc2s1)c1nc2cc3c(cc2s1)OCCO3	none
Cc1ccnc(Sc2ncccc2[N+](=O)[O-])n1	OX1R antag-1 60
NS(=O)(=O)c1cccc(NS(=O)(=O)c2ccc(/C=C/C(=O)OCC(=O)c3ccc(Br)cc3)cc2)c1	CHO parental Ca 25
Clc1ccc(-c2cn3cc(Br)ccc3n2)cc1Cl	none
CC(=O)O[C@H]1CC(=O)OC(C)(C)C2CC(=O)[C@]3(C)C(CC[C@@](C)([C@@H](O[C@@H]4O[C@H](CO)[C@@H](O)[C@H](O)[C@H]4O)c4ccoc4)[C@@]34O[C@@H]4C(=O)O)[C@]21C (stereo partly specified)	none
COc1ccc(NC(=O)CCc2nc3ccccc3c(=O)[nH]2)cc1S(=O)(=O)N1CCCCC1	none
Cc1ccccc1-n1c(SCc2csc(Nc3ccccc3)n2)nnc1-c1cccnc1	OX1R antag-1 69.3
CSCCC(NS(=O)(=O)c1ccc(Cl)cc1)C(=O)OCc1cccc(Cl)c1 (stereo unspecified)	CHO parental Ca 41
C/C(=N\NC(=O)c1ccc([N+](=O)[O-])cc1)c1cc2ccccc2oc1=O	OX1R antag-1 68
COc1cc(NC(=S)Nc2cccc(C)n2)cc(OC)c1OC	none
CCOCCCn1c(C)nc2c(c1=O)c1nc3ccccc3nc1n2-c1ccc(C)cc1	none
O=C(OCCOc1cccc(Cl)c1)c1cc(S(=O)(=O)N2CCCCC2)ccc1N1CCOCC1	CHO parental Ca 38
COc1cc(OC)cc(C(=O)Nc2ccc(C(=O)Nc3ccccc3OC)cc2)c1	none
COc1ccc(OC)c(NC(=O)CN(Cc2ccc(F)cc2)C2CCCCC2)c1	CHO parental Ca 45
Cc1cccc(C)c1NC(=O)COC(=O)c1c2c(nc3ccccc13)/C(=C\c1ccc3c(c1)OCO3)CCC2	OXTR ag 52.2, V1R ag counter 51.5
O=C(NCc1cccs1)C(NS(=O)(=O)c1cccc2nsnc12)c1ccccc1 (stereo unspecified)	OX1R antag-1 49.2
COc1ccc(/C=C(/NC(=O)c2ccccc2)C(=O)N2CCOCC2)cc1OC	none
O=[N+]([O-])c1cc(C(F)(F)F)ccc1NCCc1ccccn1	none
CCCn1cc(SCC(=O)NCc2ccc3c(c2)OCO3)c2ccccc21	none
COc1ccc(N2CCN(C3CCCN(S(=O)(=O)c4ccc(C)cc4C)C3)CC2)cc1 (stereo unspecified)	none
COc1ccc(C2/C=C\CN(C(=O)Nc3ccc(C(F)(F)F)cc3)CC(=O)N2Cc2ccc(F)cc2)cc1 (stereo unspecified)	CHO parental Ca 60
N#C/C(=C\c1ccccc1)C(=O)NNS(=O)(=O)c1ccc(Br)cc1	none
CC1CCN(C(=O)C2CCN(S(=O)(=O)c3cccc4nsnc34)CC2)CC1	none

Bioassay records as filed in PubChem BioAssay.
